Legend:
Format in all cases: cell-based
[1] = test system: Oocyte; experiment: Allosteric modulation of gamma-aminobutyric acid receptor A alpha1beta2gamma2S expressed in Xenopus oocytes assessed as potentiation of GABA-mediated chloride current at 1 uM by voltage clamp assay
Outline: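 Rat α1β2γ2S cRNAs (1:1:10) injected into collagenase-defolliculated oocytes, stored at 18 °C, recorded days 1–5. Two-microelectrode voltage clamp at −70 mV in HEPES-buffered bath (pH 7.4). Compound in bath solution with GABA EC5–10 (from a 0.1 μM–1 mM GABA concentration–response) applied by automated fast perfusion at 300 μL/s. Read-out is IGABA potentiation.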

[2] = test system: Oocyte; experiment: Allosteric modulation of rat gamma-aminobutyric acid receptor A alpha1beta2gamma2S expressed in Xenopus oocytes assessed as potentiation of GABA-mediated chloride current at 0.1 to 1000 uM after 20 secs by voltage clamp assay
Outline: (§1)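 Rat α1β2γ2S cRNAs (1:1:10) injected into collagenase-defolliculated Xenopus oocytes, stored at 18 °C, recorded days 1–5. Two-microelectrode voltage clamp at −70 mV in 90 mM NaCl/1 mM KCl/1 mM MgCl2/1 mM CaCl2/5 mM HEPES pH 7.4. Compounds at 0.1–1000 μM co-applied by fast perfusion with GABA at EC5–10, determined from a 0.1 μM–1 mM GABA concentration–response. Read-out: IGABA potentiation.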

[3] = Allosteric modulation of rat gamma-aminobutyric acid receptor A alpha1beta2gamma2S expressed in Xenopus oocytes assessed as potentiation of GABA-mediated chloride current after 20 secs by voltage clamp assay; settings: Oocyte; outline: as §1

| Structure (SMILES) | Activity [1] [%] | Emax [2] [%] | EC50 [3] [µM] |
| --- | --- | --- | --- |
| CC1=C2[C@H](/C=C(\C)C(=O)O)CC[C@@H](C)[C@H]2CC1 | 400 |  |  |
| C[C@@H]1CCC2=C1C=C1C(C)(C)OO[C@@]1(O)C[C@H]2C |  | 588 | 65.3 |
| C=C[C@]1(C)CC[C@@H](C(C)C)C(=O)C1=C(C)C |  | 164 | 109 |
| CC1=CC[C@]2(CC1=O)[C@@H](C)CC[C@H]2C(C)C |  | 241 | 34 |
| C=C[C@]1(C)CC[C@@H](C(C)C)C(=O)[C@H]1C(=C)C |  | 669 | 64.8 |
| C/C=C\c1cc(OC)c(OC)cc1OC [CIS-ASARONE] |  | 1200 | 172 |
| Cc1nnc2n1-c1ccc(Cl)cc1C(c1ccccc1Cl)=NC2 | 253 |  |  |
| Cc1ncc2n1-c1ccc(Cl)cc1C(c1ccccc1F)=NC2 | 342 |  |  |
| CCc1cc2c(s1)N(C)C(=O)CN=C2c1ccccc1Cl | 260 |  |  |
| C=C1CC/C=C(\C)CC[C@@H](C(C)C)C(=O)C1 |  | 886 | 135 |

— ChEMBL document CHEMBL1811783, “Positive GABA(A) receptor modulators from Acorus calamus and structural analysis of (+)-dioxosarcoguaiacol by 1D and 2D NMR and molecular modeling” (J Nat Prod, 2011)
